ChEMBL document CHEMBL2384923, “Design, synthesis and antimicrobial activities evaluation of Schiff base derived from secnidazole derivatives as potential FabH inhibitors” (Bioorg Med Chem, 2013)
≈ marks a conversion by molar mass, not a printed value.

Legend:
[1] = Inhibition of Escherichia coli N-terminal His-tagged full length FabH expressed in Escherichia coli BL21 (DE3) using [3H]acetyl-CoA as substrate assessed as incorporation of [3H] signal into product after 25 mins by liquid scintillation counting analysis
How it was run: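 His-tagged FabH was purified on Ni-NTA. Holo-ACP was made from apo-ACP with ACPS and CoA. The 20 µL reaction held pH 7.0 sodium phosphate (20 mM), 0.5 mM DTT, 0.25 mM MgCl₂, 2.5 µM holo-ACP and 1 nM FabH, preincubated 1 min. The reaction started with a 2 µL mix of 25 µM acetyl-CoA and 0.75 µCi [³H]acetyl-CoA and ran 25 min. It was stopped with ice-cold TCA, and the washed pellet was counted. Inhibitors were added from DMSO stock, ≤2% DMSO final, and IC50 was determined.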

Staphylococcus aureus = experiment: Antimicrobial activity against Staphylococcus aureus ATCC 6538 after 24 hrs by two fold serial dilution method; assay type: functional; details: ATCC 6538, 24 h
How it was run: (§1)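 Tested per NCCLS by two-fold serial dilution in nutrient broth. The inoculum came from 24 h cultures on nutrient agar at 37 ± 1 °C and was adjusted with sterile saline to 1 ×10^4-105 CFU. […] Tubes were incubated at 37 ± 1 °C, and MIC was read visually after 24 h. Kanamycin and DDCP served as standards.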

Bacillus subtilis = experiment: Antimicrobial activity against Bacillus subtilis ATCC 530 after 24 hrs by two fold serial dilution method; assay type: functional; details: ATCC 530, 24 h; how it was run: as §1
Pseudomonas aeruginosa = experiment: Antimicrobial activity against Pseudomonas aeruginosa ATCC 27853 after 24 hrs by two fold serial dilution method; assay type: functional; details: ATCC 27853, 24 h; how it was run: as §1
Escherichia coli = experiment: Antimicrobial activity against Escherichia coli ATCC 25922 after 24 hrs by two fold serial dilution method; assay type: functional; details: ATCC 25922, 24 h; how it was run: as §1

SMILES	IC50 [1] [µM]	MIC (Staphylococcus aureus) [µg/mL]	MIC (Bacillus subtilis) [µg/mL]	MIC (Pseudomonas aeruginosa) [µg/mL]	MIC (Escherichia coli) [µg/mL]
COc1ccc(/C=N/NC(=O)Cn2c([N+](=O)[O-])cnc2C)cc1	4.5	12.5 (≈ 39.4 µM)	6.25 (≈ 19.7 µM)	6.25 (≈ 19.7 µM)	6.25 (≈ 19.7 µM)
Cc1ncc([N+](=O)[O-])n1CC(=O)N/N=C/c1ccc([N+](=O)[O-])cc1	–	25 (≈ 75.2 µM)	50 (≈ 150 µM)	25 (≈ 75.2 µM)	25 (≈ 75.2 µM)
Cc1ncc([N+](=O)[O-])n1CC(=O)N/N=C/c1ccc(O)cc1	–	> 100	> 100	> 100	50 (≈ 165 µM)
Cc1ccc(/C=N/NC(=O)Cn2c([N+](=O)[O-])cnc2C)cc1	6.2	12.5 (≈ 41.5 µM)	25 (≈ 83 µM)	6.25 (≈ 20.7 µM)	6.25 (≈ 20.7 µM)
Cc1ncc([N+](=O)[O-])n1CC(=O)N/N=C/c1ccc(N(C)C)cc1	15.9	25 (≈ 75.7 µM)	12.5 (≈ 37.8 µM)	12.5 (≈ 37.8 µM)	12.5 (≈ 37.8 µM)
Cc1ncc([N+](=O)[O-])n1CC(=O)N/N=C/c1cccc(F)c1	–	25 (≈ 81.9 µM)	25 (≈ 81.9 µM)	50 (≈ 164 µM)	50 (≈ 164 µM)
Cc1ncc([N+](=O)[O-])n1CC(=O)N/N=C/c1cccc(Br)c1	–	> 100	> 100	50 (≈ 137 µM)	25 (≈ 68.3 µM)
Cc1ncc([N+](=O)[O-])n1CC(=O)N/N=C/c1cccc(Cl)c1	–	50 (≈ 155 µM)	50 (≈ 155 µM)	50 (≈ 155 µM)	25 (≈ 77.7 µM)
Cc1ncc([N+](=O)[O-])n1CC(=O)N/N=C/c1cccc([N+](=O)[O-])c1	–	50 (≈ 150 µM)	> 100	50 (≈ 150 µM)	25 (≈ 75.2 µM)
COc1cccc(/C=N/NC(=O)Cn2c([N+](=O)[O-])cnc2C)c1	–	25 (≈ 78.8 µM)	50 (≈ 158 µM)	50 (≈ 158 µM)	25 (≈ 78.8 µM)
Cc1ncc([N+](=O)[O-])n1CC(=O)N/N=C/c1ccccc1Cl	–	50 (≈ 155 µM)	50 (≈ 155 µM)	> 100	> 100
Cc1ncc([N+](=O)[O-])n1CC(=O)N/N=C/c1ccccc1F	47.5	> 100	> 100	> 100	> 100
Cc1ncc([N+](=O)[O-])n1CC(=O)N/N=C/c1ccccc1[N+](=O)[O-]	19.8	12.5 (≈ 37.6 µM)	12.5 (≈ 37.6 µM)	25 (≈ 75.2 µM)	25 (≈ 75.2 µM)
COc1ccccc1/C=N/NC(=O)Cn1c([N+](=O)[O-])cnc1C	42.4	> 100	> 100	50 (≈ 158 µM)	50 (≈ 158 µM)
Cc1ncc([N+](=O)[O-])n1CC(=O)N/N=C/c1ccc(F)cc1F	–	25 (≈ 77.3 µM)	50 (≈ 155 µM)	50 (≈ 155 µM)	50 (≈ 155 µM)
COc1ccc(/C=N/NC(=O)Cn2c([N+](=O)[O-])cnc2C)cc1OC	8.8	12.5 (≈ 36 µM)	25 (≈ 72 µM)	12.5 (≈ 36 µM)	12.5 (≈ 36 µM)
Cc1cc(/C=N/NC(=O)Cn2c([N+](=O)[O-])cnc2C)cc(C)c1C	2.3	3.13 (≈ 9.5 µM)	3.13 (≈ 9.5 µM)	6.25 (≈ 19 µM)	3.13 (≈ 9.5 µM)
Cc1ncc([N+](=O)[O-])n1CC(=O)N/N=C/c1ccc(Cl)cc1	–	> 100	> 100	50 (≈ 155 µM)	50 (≈ 155 µM)
Cc1ncc([N+](=O)[O-])n1CC(=O)N/N=C/c1ccc(Br)cc1	–	25 (≈ 68.3 µM)	25 (≈ 68.3 µM)	12.5 (≈ 34.1 µM)	25 (≈ 68.3 µM)
Cc1ncc([N+](=O)[O-])n1CC(=O)N/N=C/c1ccc(F)cc1	58.3	> 100	> 100	> 100	> 100
NC[C@H]1O[C@H](O[C@H]2[C@H](O)[C@@H](O[C@H]3O[C@H](CO)[C@@H](O)[C@H](N)[C@H]3O)[C@H](N)C[C@@H]2N)[C@H](O)[C@@H](O)[C@@H]1O [KANAMYCIN]	–	1.56 (≈ 3.22 µM)	1.56 (≈ 3.22 µM)	3.13 (≈ 6.46 µM)	3.13 (≈ 6.46 µM)
